pIC50: −log10 of the molar value. In brackets after ≈: the same amount, converted by molar mass.
Legend:
Mus musculus [1] = test: Effect on gardos channel activity in SAD1 mouse model assessed by measuring [86Rb]/L of cells at 20 mg/kg, po bid after 14 days; format: functional
[2] = target: T1, Intermediate conductance calcium-activated potassium channel protein 4 (Homo sapiens, UniProt O15554); test: Inhibition of Gardos channel in human RBC assessed as inhibition of ionomycin-stimulated [86Rb] efflux
[3] = Solubility by shake-flask method; format: physicochemical
How it was run: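 Modified shake-flask method: about 1 mg compound shaken overnight in 1 mL PBS, pH 6.8. Supernatant analysed by LC/MS/MS; 2 measurements.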

[4] = Cmax in Sprague-Dawley rat at 1 mg/kg, iv or 10 mg/kg, po; format: ADME, organism-based; details: in vivo
How it was run: (§1)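 Male Sprague-Dawley rats (251–299 g), n = 3 per time point. Dosed 1 mg/Kg IV by tail vein in PEG-400/cremophor-EL, or 10 mg/Kg by oral gavage in 0.5% aqueous methylcellulose. Plasma sampled 0.08–24 h (IV) or 0.5–24 h (PO) and quantified by LC-MS, LLOQ 1 ng/mL. Noncompartmental analysis; Cmax and Tmax read from the data; AUC by linear-log trapezoidal rule.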

[5] = Half life in Sprague-Dawley rat at 1 mg/kg, iv or 10 mg/kg, po; format: ADME, organism-based; details: in vivo; how it was run: as §1
Mus musculus [6] = test: Effect on mean corpuscular hemoglobin concentration in SAD1 mouse model at 20 mg/kg, po bid after 7 days; format: functional
How it was run: (§2)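 Transgenic SAD-1 mice of both sexes, 3–6 months, 25–30 g, given vehicle or compound by oral gavage twice daily. Blood parameters taken at baseline and at days 7 and 14 (20 mg/kg arm) or days 11 and 21 (10 mg/kg arm). Hematocrit measured by micro-Hct centrifugation; cells washed three times in PBS (330 mOsm) at 25 °C.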

Liver = test: Intrinsic clearance in rat liver microsome S9 fraction as % compound remaining after incubation; format: ADME, subcellular
Mus musculus [7] = test: Effect on mean corpuscular hemoglobin concentration in SAD1 mouse model at 20 mg/kg, po bid after 14 days; format: functional; how it was run: as §2
CYP3A4 = CYP3A4 (Homo sapiens, UniProt P08684); test: Inhibition of CYP3A4 at 10 uM; format: ADME
[8] = Tmax in Sprague-Dawley rat at 1 mg/kg, iv or 10 mg/kg, po; format: ADME, organism-based; details: in vivo; how it was run: as §1
Mus musculus [9] = test: Effect on hematocrit levels in SAD1 mouse model at 20 mg/kg, po bid after 14 days; format: functional; how it was run: as §2
Mus musculus [10] = test: Effect on gardos channel activity in SAD1 mouse model assessed by measuring [86Rb]/L of cells at 20 mg/kg, po bid after 7 days; format: functional
Mus musculus [11] = test: Effect on hematocrit levels in SAD1 mouse model at 20 mg/kg, po bid after 7 days; format: functional; how it was run: as §2
hERG (KCNH2) = hERG (KCNH2) (Homo sapiens, UniProt Q12809); test: Inhibition of human ERG at 10 uM
Mus musculus [12] = test: Effect on hematocrit levels in SAD1 mouse model at 10 mg/kg, po bid after 21 days; format: functional; how it was run: as §2
Mus musculus [13] = test: Effect on mean corpuscular hemoglobin concentration in SAD1 mouse model at 10 mg/kg, po bid after 11 days; format: functional; how it was run: as §2
[14] = Bioavailability in Sprague-Dawley rat at 1 mg/kg, iv or 10 mg/kg, po; format: ADME, organism-based; details: in vivo; how it was run: as §1
Mus musculus [15] = test: Effect on gardos channel activity in SAD1 mouse model at 10 mg/kg, po bid after 11 days; format: functional
Mus musculus [16] = test: Effect on gardos channel activity in SAD1 mouse model at 10 mg/kg, po bid after 21 days; format: functional
Mus musculus [17] = test: Effect on hematocrit levels in SAD1 mouse model at 10 mg/kg, po bid after 11 days; format: functional; how it was run: as §2
Mus musculus [18] = test: Effect on mean corpuscular hemoglobin concentration in SAD1 mouse model at 10 mg/kg, po bid after 21 days; format: functional; how it was run: as §2
[19] = target: T1, Intermediate conductance calcium-activated potassium channel protein 4; test: Inhibition of Gardos channel in human RBC assessed as […] at 10 uM

Sequence of CYP3A4 (P08684 whole entry): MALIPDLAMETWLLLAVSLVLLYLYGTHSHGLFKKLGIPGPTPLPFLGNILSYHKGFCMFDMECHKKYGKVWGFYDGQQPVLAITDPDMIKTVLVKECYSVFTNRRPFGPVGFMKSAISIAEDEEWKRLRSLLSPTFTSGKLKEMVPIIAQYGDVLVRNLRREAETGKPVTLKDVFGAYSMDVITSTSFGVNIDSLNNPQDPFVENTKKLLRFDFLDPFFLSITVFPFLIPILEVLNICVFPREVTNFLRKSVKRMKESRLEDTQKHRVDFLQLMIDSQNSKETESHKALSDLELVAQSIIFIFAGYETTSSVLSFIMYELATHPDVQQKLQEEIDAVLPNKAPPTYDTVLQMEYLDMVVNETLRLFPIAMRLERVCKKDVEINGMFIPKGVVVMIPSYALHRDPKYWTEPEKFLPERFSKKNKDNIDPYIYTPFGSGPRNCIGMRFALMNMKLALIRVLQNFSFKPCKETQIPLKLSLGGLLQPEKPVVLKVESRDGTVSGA
T1 sequence (O15554 whole entry): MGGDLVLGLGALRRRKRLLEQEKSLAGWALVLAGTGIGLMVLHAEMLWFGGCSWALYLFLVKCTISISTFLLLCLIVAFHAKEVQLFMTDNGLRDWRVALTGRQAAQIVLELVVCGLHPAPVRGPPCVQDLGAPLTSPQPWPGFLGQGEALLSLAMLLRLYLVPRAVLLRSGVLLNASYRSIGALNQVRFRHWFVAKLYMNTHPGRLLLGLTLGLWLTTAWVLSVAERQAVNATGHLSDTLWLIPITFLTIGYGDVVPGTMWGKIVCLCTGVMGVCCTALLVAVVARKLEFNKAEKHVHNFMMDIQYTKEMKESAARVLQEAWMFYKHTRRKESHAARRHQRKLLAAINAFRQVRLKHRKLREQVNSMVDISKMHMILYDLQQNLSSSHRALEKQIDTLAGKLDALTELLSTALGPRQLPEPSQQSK
Sequence of hERG (KCNH2) (Q12809 whole entry): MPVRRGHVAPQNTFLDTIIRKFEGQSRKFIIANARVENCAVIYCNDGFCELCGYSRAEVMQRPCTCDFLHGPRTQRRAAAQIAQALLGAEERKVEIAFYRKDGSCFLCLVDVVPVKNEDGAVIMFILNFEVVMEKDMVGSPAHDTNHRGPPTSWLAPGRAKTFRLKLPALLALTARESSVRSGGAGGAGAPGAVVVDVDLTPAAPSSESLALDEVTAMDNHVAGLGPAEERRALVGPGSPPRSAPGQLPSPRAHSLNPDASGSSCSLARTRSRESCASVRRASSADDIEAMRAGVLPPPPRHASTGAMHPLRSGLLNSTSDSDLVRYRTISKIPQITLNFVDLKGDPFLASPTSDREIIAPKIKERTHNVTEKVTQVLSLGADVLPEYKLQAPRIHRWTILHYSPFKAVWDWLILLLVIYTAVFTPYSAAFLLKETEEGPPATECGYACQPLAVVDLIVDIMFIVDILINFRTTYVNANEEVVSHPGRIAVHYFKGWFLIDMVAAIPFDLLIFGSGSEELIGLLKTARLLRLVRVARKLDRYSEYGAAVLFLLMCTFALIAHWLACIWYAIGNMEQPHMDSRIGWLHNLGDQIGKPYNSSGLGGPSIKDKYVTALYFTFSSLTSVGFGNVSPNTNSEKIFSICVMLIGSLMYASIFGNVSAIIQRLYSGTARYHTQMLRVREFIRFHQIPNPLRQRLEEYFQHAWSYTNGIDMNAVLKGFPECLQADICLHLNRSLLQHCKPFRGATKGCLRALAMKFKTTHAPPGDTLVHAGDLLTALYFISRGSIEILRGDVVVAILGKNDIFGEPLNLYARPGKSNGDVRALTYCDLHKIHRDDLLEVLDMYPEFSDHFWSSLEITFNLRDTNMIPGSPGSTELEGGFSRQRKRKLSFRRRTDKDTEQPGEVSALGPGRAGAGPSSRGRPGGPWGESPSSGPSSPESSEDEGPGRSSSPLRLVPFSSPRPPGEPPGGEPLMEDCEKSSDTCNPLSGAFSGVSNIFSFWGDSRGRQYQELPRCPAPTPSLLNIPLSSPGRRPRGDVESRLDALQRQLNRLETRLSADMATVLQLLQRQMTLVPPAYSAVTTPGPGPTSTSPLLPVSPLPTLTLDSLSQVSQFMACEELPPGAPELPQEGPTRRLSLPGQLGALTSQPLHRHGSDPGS

NC(=O)C(c1ccccc1)(c1ccc(F)cc1)c1ccccc1F (stereo unspecified)
Activity (Mus musculus [1]): 2 mmol | pIC50 [2]: 8.05 | solubility thermodynamic [3]: 5.8 µM (≈ 1.88 µg/mL) | Cmax [4]: 250 ng/mL | half-life [5]: 2.5 h | Activity (Mus musculus [6]): 34 g/dL | Compound remaining (Liver): 40% | Activity (Mus musculus [7]): 27 g/dL | inhibition at 10 µM (CYP3A4): < 20% | Tmax [8]: 2 h | Activity (Mus musculus [9]): 47% | Activity (Mus musculus [10]): 4 mmol | Activity (Mus musculus [11]): 44.5%

NC(=O)C(c1ccc(F)cc1)(c1ccc(F)cc1)c1ccc(F)cc1
pIC50 [2]: 7.85 | solubility thermodynamic [3]: 2.6 µM (≈ 0.887 µg/mL) | Compound remaining (Liver): 25%

NC(=O)C(c1cccc(F)c1)(c1cccc(F)c1)c1cccc(F)c1
pIC50 [2]: 7.89 | solubility thermodynamic [3]: 3.4 µM (≈ 1.16 µg/mL) | Compound remaining (Liver): 36%

NC(=O)C(c1ccccc1)(c1cccc(F)c1)c1cccc(F)c1
solubility thermodynamic [3]: 1.2 µM (≈ 0.388 µg/mL) | Compound remaining (Liver): 43%

NC(=O)C(c1ccccc1)(c1ccccc1)c1ccccc1F
solubility thermodynamic [3]: 10.6 µM (≈ 3.24 µg/mL) | Compound remaining (Liver): 61%

NC(=O)C(c1ccccc1)(c1ccccc1)c1ccc(F)c(F)c1
pIC50 [2]: 7.85 | solubility thermodynamic [3]: 4.3 µM (≈ 1.39 µg/mL) | Compound remaining (Liver): 63%

CNC(=O)C(c1ccccc1)(c1ccccc1)c1ccccc1
pIC50 [2]: 6.26 | inhibition at 10 µM (hERG (KCNH2)): < 20% | inhibition at 10 µM (CYP3A4): < 20%

NC(=O)C(c1ccccc1)(c1ccccc1)c1ccc(F)cc1
pIC50 [2]: 7.40 | solubility thermodynamic [3]: 2.9 µM (≈ 0.886 µg/mL) | Compound remaining (Liver): 58%

c1ccc(C(C2=NCCO2)(c2ccccc2)c2ccccc2)cc1
pIC50 [2]: 5.37

NC(=O)C(c1ccc(F)cc1)(c1ccc(F)cc1)c1ccccc1F
pIC50 [2]: 8.00 | solubility thermodynamic [3]: 8.3 µM (≈ 2.83 µg/mL) | Compound remaining (Liver): 62%

COC(=O)C(c1ccccc1)(c1ccccc1)c1ccccc1
pIC50 [2]: 6.48

CN(C)C(=O)C(c1ccccc1)(c1ccccc1)c1ccccc1
pIC50 [2]: 5.50

NC(=O)C(c1ccc(F)cc1)(c1cccc(F)c1)c1cccc(F)c1
pIC50 [2]: 7.82

NC(=O)C(c1ccc(F)cc1)(c1ccc(F)cc1)c1cccc(F)c1
pIC50 [2]: 7.77 | solubility thermodynamic [3]: 4.1 µM (≈ 1.4 µg/mL) | Compound remaining (Liver): 19%

O=C(O)C(c1ccccc1)(c1ccccc1)c1ccccc1
pIC50 [2]: < 5.00

NC(=O)C(c1ccccc1)(c1ccccc1)c1ccc(F)cc1F
solubility thermodynamic [3]: 1.8 µM (≈ 0.582 µg/mL) | Compound remaining (Liver): 44%

NC(=O)C(c1ccccc1)(c1ccc(F)cc1)c1ccc(F)cc1 [SENICAPOC]
Activity (Mus musculus [12]): 49.9% | Activity (Mus musculus [13]): 29.5 g/dL | bioavailability [14]: 51% | Activity (Mus musculus [15]): 3 mmol | solubility thermodynamic [3]: 3.8 µM (≈ 1.23 µg/mL) | Cmax [4]: 400 ng/mL | Activity (Mus musculus [16]): 1.5 mmol | half-life [5]: 1 h | Compound remaining (Liver): 51% | inhibition at 10 µM (CYP3A4): < 20% | Tmax [8]: 4 h | Activity (Mus musculus [17]): 50.9% | Activity (Mus musculus [18]): 30.3 g/dL

O=C1Nc2ccccc2C1(c1ccccc1)c1ccccc1
inhibition [19]: < 20%

CCNC(=O)C(c1ccccc1)(c1ccccc1)c1ccccc1
pIC50 [2]: 5.76

NC(=O)C(c1ccccc1)(c1ccccc1F)c1ccccc1F
pIC50 [2]: 7.52 | solubility thermodynamic [3]: > 31 µM | Compound remaining (Liver): 48%

NC(=O)C(c1ccc(F)cc1)(c1ccccc1F)c1ccccc1F
pIC50 [2]: 7.82 | solubility thermodynamic [3]: 6.8 µM (≈ 2.32 µg/mL) | Compound remaining (Liver): 46%

— ChEMBL document CHEMBL1141563, “Novel inhibitors of the Gardos channel for the treatment of sickle cell disease” (J Med Chem, 2008)
